# TNAP inh hiacc: human TNAP enzyme inhibitors, primary screen, biochemical, luminescent, high phosphate acceptor level, uHTS. Alkaline phosphatase, tissue-nonspecific isozyme (Homo sapiens), P05186. purified TNAP, CDP-star luminescence, 1 M DEA. inhibition, % at 20 µM. actives 0.03% (n = 200,000);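 active = over 50% inhibition of tissue-nonspecific alkaline phosphatase at 20 µM in the single-dose screen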;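 also: plate controls were DMSO wells for no effect and EDTA-quenched wells as full inhibition for full effect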
# Target sequence (P05186 whole entry, looked up): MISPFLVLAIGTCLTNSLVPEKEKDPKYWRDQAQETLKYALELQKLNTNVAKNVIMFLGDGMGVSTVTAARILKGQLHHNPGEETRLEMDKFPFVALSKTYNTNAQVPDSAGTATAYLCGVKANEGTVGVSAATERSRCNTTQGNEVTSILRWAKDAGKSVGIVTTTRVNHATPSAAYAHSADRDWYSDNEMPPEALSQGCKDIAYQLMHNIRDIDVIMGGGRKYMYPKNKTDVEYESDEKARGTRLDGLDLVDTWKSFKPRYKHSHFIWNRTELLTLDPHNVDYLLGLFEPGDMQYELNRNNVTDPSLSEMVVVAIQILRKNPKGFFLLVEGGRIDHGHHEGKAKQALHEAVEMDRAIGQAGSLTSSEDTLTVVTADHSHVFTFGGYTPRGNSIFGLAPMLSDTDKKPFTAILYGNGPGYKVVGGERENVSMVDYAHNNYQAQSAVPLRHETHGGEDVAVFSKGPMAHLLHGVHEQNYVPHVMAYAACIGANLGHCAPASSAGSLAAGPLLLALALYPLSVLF
# TNAP inh noacc: human TNAP enzyme inhibitors, primary screen, biochemical, luminescent, no phosphate acceptor, uHTS; inhibition, % at 20 µM; Alkaline phosphatase, tissue-nonspecific isozyme (Homo sapiens), P05186; purified TNAP, CDP-star luminescence, 30 min; actives 0.26% (n = 200,000);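 active = tissue-nonspecific alkaline phosphatase inhibition above about 50% at 20 µM in the single-dose screen, limit read from the data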;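 also: 0% = DMSO negative control and 100% = EDTA positive control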
# TNAP act hiacc: TNAP activators at high phosphate acceptor level, primary screen, biochemical, luminescence, uHTS; Alkaline phosphatase, tissue-nonspecific isozyme (Homo sapiens), P05186; activation factor at 20 µM; 200,000 tested, under 10 active; purified TNAP, CDP-star luminescence, 1 M DEA, 30 min; active compounds read high; 0 = EDTA background, 1 = DMSO-only activity;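 active = activation factor at least 2 at 20 µM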
#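 Assay system: human TNAP; Input: enzyme diluted 1/800 final; Reagent: CDP-star luminogenic substrate at 100 µM final; Timing: 30 min, room temperature; Signal: luminescence; Evaluation: TNAP activation factor scaled between EDTA and DMSO control wells.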
# Arbovirus anti: antivirals against arbovirus infection, primary screen, cell-based, full library, 10K replicate subset | arbovirus infection cell-based antiviral screen | inhibition, % at 10 µM | actives 0.37% (n = 200,000) | AID 1251, 2008; in the data active = inhibition above about 30%
# WT yeast gro inh: growth inhibition of WT strain, primary screen, mitochondrial fusion inhibitor project, WT and mutant strains, chemical genetic; mitochondrial fusion phenotypic screen; inhibition, % at 10 µM; actives 2.1% (n = 190,000); in the data active = inhibition above about 58%; tested in S. cerevisiae
# Starred values were filed as active, the others as inactive. An excerpt weighted towards active compounds, which were near 2.6% of everything screened.
SMILES,TNAP inh hiacc,TNAP inh noacc,TNAP act hiacc,Arbovirus anti,WT yeast gro inh
CN(C1=C(NC(=O)c2ccc(Cl)cc2)C(=O)c2ccccc2C1=O)c1ccccc1,15,5,0.8,-35,73*
Cc1[nH]n(C(N)=S)c(=O)c1N=Nc1ccc2ccccc2c1,12,-73,0.9,-6,66*
Cc1nc(N[C@@H](Cc2ccccc2)C(=O)O)c2oc3ccccc3c2n1,-3,-10,1,-3,-3
C=CC[n+]1c(-c2ccc(Cl)cc2Cl)csc1Nc1c(C)n(C)n(-c2ccccc2)c1=O,5,1,0.9,-11,24
COC(=O)c1cc(NC(=S)NCc2ccc(Cl)cc2)cc(C(=O)OC)c1,-3,-13,1,32*,28
O=C(Nc1nc2ccc(SC(F)F)cc2s1)c1ccc(NS(=O)(=O)c2ccc(F)c(F)c2)cc1,-1,-3,1,-9,-2
CC(Cc1cccs1)NC(=S)Nc1ccc(Cl)cc1 (stereo not given),-5,-18,1,-25,67*
COc1ccccc1CNC(=O)COC(=O)Cn1cnc2ccccc21,-2,-13,1,3,-8
Cc1ccc(C23CC4CC(CC(C(=O)N5CCOCC5)(C4)C2)C3)cc1,-7,10,1.1,16,10
CC1CC(C)CN(c2ncnc3c2cnn3-c2ccc(Cl)cc2)C1 (stereo not given),-5,-8,1.1,4,62*
CC1CCCN(C(=O)CSc2nnc(-c3cccnc3)n2C2CCCCC2)C1 (stereo not given),-9,-16,1.1,3,65*
Cc1nc(Nc2ccc(Cl)c(Cl)c2)sc1C(=O)Nc1ccccc1,-1,-6,1,-31,93
Clc1ccc(CSc2nnc(-c3ccccn3)n2Cc2ccco2)c(Cl)c1,-8,5,1.1,5,60*
Cc1onc(-c2ccccc2)c1C(=O)Nc1nnc(COc2ccc(Cl)cc2)s1,2,-7,1,15,63*
Cc1cccc2cc(-c3ccccc3)c(-c3ccccc3)c[n+]12,8,6,0.9,7,72*
CN(C)/N=C/c1ccc(P(c2ccc(/C=N/N(C)C)o2)c2ccc(/C=N/N(C)C)o2)o1,3,4,1,31*,16
CC(=O)Nc1cccc(NC(=O)CSc2nnnn2Cc2ccccc2)c1,-1,-7,1,4,75*
Cc1cc(C)c2c(N=NN(C)C)[nH]nc2n1,-2,52*,1,-10,8
CSc1ncccc1C(=O)NC(C)C1CC2CCC1C2 (stereo not given),-6,-10,1.1,1,-13
CCOC(=O)c1c(N)sc(C(O)(C(F)(F)F)C(F)(F)F)c1-c1ccccc1,-6,1,1.1,-31,97*
CC1C(c2ccccc2)N(C)C(c2ccccc2)CC1(O)c1ccc(F)cc1 (stereo not given),1,-10,1,-29,69*
Cc1ccc(-c2ccc(/C=C3/NC(=O)NC3=O)o2)cc1[N+](=O)[O-],5,-91,1,-32,-8
Cc1cc(SCC(=O)c2ccc(O)c(O)c2)nc2ccccc12,4,72*,1,4,-9
O=c1/c(=C/c2ccc(O)cc2)sc2n1CCCN=2,4,3,1,47*,-8
COc1ccc(S(=O)(=O)NCC2CCC(C(=O)NCC(OC)OC)CC2)cc1 (stereo not given),-4,-1,1,4,5
SMILES,TNAP inh hiacc,TNAP inh noacc,TNAP act hiacc,Arbovirus anti,WT yeast gro inh
Cc1ccccc1OCc1nc(-c2ccc(NC(=O)c3ccco3)cc2)no1,0,-3,1,-5,35
Cc1cc(C)c2c(N=CN(C)C)c(C(=O)N3CCN(c4ncccn4)CC3)sc2n1,-5,8,1.1,16,-13
Cc1cc(N2CCCCC2)nc(-c2ccc(Br)cc2)n1,-1,-4,1,2,66*
Cc1cccc(OCCSc2nc3ncnc(N)c3[nH]2)c1,-5,-5,1.1,0,3
O=C(Nc1cccc(C(F)(F)F)c1)N(Cc1ccc(Cl)cc1)CC(O)C(F)(F)F (stereo not given),-2,-6,1,-42,84*
Cc1ccc(C)c(Oc2nnnn2-c2ccccc2)c1,-5,-8,1,-12,16
O=C(COC(=O)c1ccccn1)Nc1cccc(Cl)c1Cl,-7,-13,1.1,1,97*
CCn1c2ccccc2c2cc(CNCc3ccc(OC)cc3OC)ccc21,-4,-16,1,-33,84*
Cc1cc(Oc2ccc(C(C)(C)C)cc2)nc(N2CCOCC2)n1,-7,-16,1.1,-28,75*
Cc1ccccc1NCC(=O)N/N=C/C(Br)=C/c1ccccc1,2,0,1,-18,9
Cc1cc(Nc2ccccc2)n(-c2ccccc2)n1,-2,-13,1,-3,24
CC(C)Oc1ccc(CNC(=S)N/N=C/c2ccc([N+](=O)[O-])cc2)cc1,-3,1,1,-12,30
CCOC(=O)N1CCN(S(=O)(=O)c2ccc(C)cc2)C1c1ccccc1 (stereo not given),-8,-1,1.1,-4,-5
Cc1ccc(NC2(c3nnnn3-c3c(C)cccc3C)CCCCC2)cc1,-6,-24,1.1,5,82*
Cc1cccc(NC2=C(NC(=O)c3ccccc3)C(=O)c3ccccc3C2=O)c1,16,5,0.8,-21,33
CC(C)(C)c1cc(OC(=O)c2ccncc2)ccc1O,3,-7,1,0,-4
O=c1c(Cl)c(N2CCN(c3ccc(F)cc3)CC2)cnn1C12CC3CC(CC(C3)C1)C2,1,-27,1,37*,56
CC(=O)Nc1ccc2c(c1)nc(CCN1CCN(C)CC1)n2C,-1,-6,1,-4,7
Cc1ccc(SCC(=O)Nc2ccc(F)cc2[N+](=O)[O-])cc1C,-4,-5,1,7,14
COc1cc2c(cc1NC(=S)Nc1cccc(C(F)(F)F)c1)oc1ccccc12,1,-1,1,-8,64*
COCC(=O)NC1(c2nnnn2CCOC(=O)Nc2ccc(Cl)cc2)CCCCC1,-7,-10,1.1,1,8
O=c1oc(-c2cccs2)nc2sc3c(c12)CCC3,-6,-5,1.1,10,1
O=C(NC1=C(Nc2ccc(Cl)cc2)C(=O)c2ccccc2C1=O)c1ccccc1,25,1,0.8,-13,79*

# Bioassay records from PubChem BioAssay.
